Laboratory results from ChEMBL document CHEMBL1944609, “Niphatenones, glycerol ethers from the sponge Niphates digitalis block androgen receptor transcriptional activity in prostate cancer cells: structure elucidation, synthesis, and biological activity” (J Med Chem, 2012).
Activity calls are given as the source filed them. The calls are words filed in the database; no cut-off is given here.

Tests used:
[1] = target: T1, Androgen receptor (Homo sapiens) (UniProt P10275); assay: Antagonist activity at androgen receptor in human LNCAP cells transfected with p6.1-luciferase assessed as inhibition of R1881-induced transcriptional activity at 7 uM pretreated 1 hr prior to R1881 addition measured after 48 hrs by luciferase reporter gene assay; assay type: functional, cell-based
T1 sequence (whole entry): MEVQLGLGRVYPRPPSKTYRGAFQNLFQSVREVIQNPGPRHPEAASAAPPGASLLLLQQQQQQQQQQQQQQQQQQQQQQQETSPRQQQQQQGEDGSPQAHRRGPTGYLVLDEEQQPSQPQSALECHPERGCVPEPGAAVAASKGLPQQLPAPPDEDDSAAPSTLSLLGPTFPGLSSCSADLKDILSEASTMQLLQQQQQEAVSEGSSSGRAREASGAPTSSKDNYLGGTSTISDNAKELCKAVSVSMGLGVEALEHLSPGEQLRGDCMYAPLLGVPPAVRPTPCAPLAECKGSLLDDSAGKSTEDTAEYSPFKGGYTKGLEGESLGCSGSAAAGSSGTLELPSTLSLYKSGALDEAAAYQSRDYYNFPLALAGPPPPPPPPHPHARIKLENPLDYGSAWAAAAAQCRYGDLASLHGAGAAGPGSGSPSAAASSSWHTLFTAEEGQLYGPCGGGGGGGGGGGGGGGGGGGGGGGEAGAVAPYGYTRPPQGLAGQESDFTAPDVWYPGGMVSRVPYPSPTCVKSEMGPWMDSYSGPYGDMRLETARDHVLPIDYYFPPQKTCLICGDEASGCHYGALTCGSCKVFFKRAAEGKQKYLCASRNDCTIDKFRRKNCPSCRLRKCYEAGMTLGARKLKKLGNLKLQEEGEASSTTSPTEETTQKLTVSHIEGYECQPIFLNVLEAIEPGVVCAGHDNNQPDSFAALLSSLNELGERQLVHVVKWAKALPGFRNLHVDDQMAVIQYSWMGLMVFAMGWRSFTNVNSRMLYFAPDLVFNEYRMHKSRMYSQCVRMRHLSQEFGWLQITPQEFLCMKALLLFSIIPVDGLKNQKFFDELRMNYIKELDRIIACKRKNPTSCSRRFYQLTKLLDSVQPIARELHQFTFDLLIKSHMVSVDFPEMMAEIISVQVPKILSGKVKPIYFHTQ
Outline: (§1)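 LNCaP cells were transfected using lipofectin in serum-free, phenol red-free medium with PSA (6.1 kb) luciferase (0.5 μg/well) plus empty vector (1 μg/well) for 24 h. Cells were then given a 1 h compound pretreatment before R1881 was added. After 48 h, luciferase was read and normalized to Bradford protein, expressed as % of the R1881 + DMSO vehicle maximum. Data are mean ± SD of three experiments, each in triplicate.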

LNCaP = assay: Antiproliferative activity against R1881-stimulated human LNCAP cells expressing androgen receptor at 14 uM treated 1 hr before R1881 addition measured after 72 hrs by BrdU incorporation assay; assay type: functional, cell-based
Outline: (§2)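 LNCaP cells were seeded for 24 h in phenol red-free RPMI 1640 with 0.5% FBS and penicillin/streptomycin, then pretreated for 1 h before 0.1 nM R1881. After 72 h, BrdU was added for 2 h, then cells were fixed and incubated with anti-BrdU-POD for 1.5 h; absorbance was read at 570 nm. Data are mean ± SD of three experiments, 6 technical replicates each, analyzed by Student's t test versus R1881.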

PC-3 = assay: Antiproliferative activity against androgen receptor deficient human PC3 cells at 14 uM after 24 hrs by BrdU incorporation assay; assay type: functional, cell-based
Outline: as §2, with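 “PC3” for “LNCaP”, “red DMEM” for “red-free RPMI 1640”, “5%” for “0.5%”, “and cultured 24 h.” for “before 0.1 nM R1881. After 72 h,”, “test.” for “test versus R1881.”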

[2] = target: T1, Androgen receptor (Homo sapiens); assay: Antagonist activity at androgen receptor in human LNCAP cells transfected with p6.1-luciferase assessed as inhibition of R1881-induced transcriptional activity at 3.5 uM pretreated 1 hr prior to R1881 addition measured after 48 hrs by luciferase reporter gene assay; assay type: functional, cell-based; outline: as §1
[3] = target: T1, Androgen receptor (Homo sapiens); assay: Binding affinity to AF1 region of N-terminus domain androgen receptor at 20 uM after 50 mins by coomassine blue staining based SDS-PAGE analysis
Outline: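 Recombinant AR AF1 (purified by Ni2+-agarose, then size exclusion) at 10 μM was incubated on ice for 50 min with 20 μM alkyne probe in DMSO, or DMSO alone. The reaction was then diluted in half and click-labeled with 10 μM fluorescein azide, 0.1 mM ascorbate and 0.1 mM Cu(II)-TBTA for 30–40 min at RT. Labeling of the AF1 band was read as fluorescence on SDS-PAGE.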

For `CC(=O)/C=C/CCCOC[C@H](O)CO`, the inhibition [1] was “inactive”.
With `CCCCCCCCCCCCC(=O)CCCCCOC[C@H](O)CO` the inhibition [1] was “Active”.
In the case of `CCCCCCCCCCCCC(=O)/C=C/CCCOC[C@H]1CO1`, the inhibition [1] is reported as “Active”.
In the case of `CCCCCCCCCCCCC(=O)/C=C/CCCOC[C@H](O)CO`, the inhibition [1] is reported as “Active”, the Activity (LNCaP) is reported as “Active” and the Activity (PC-3) is reported as “inactive”.
`CCCCCCCCCCCCC(=O)/C=C/CCCCC[C@H](O)CO` was tested, and the inhibition [1] was “Active”.
In the case of `CCCCCCCCCCCCC(=O)/C=C/CCCOC[C@@H](O)COCCOCCOCCO`, the inhibition [1] is reported as “Active”.
`CCCCCCCCCCCCCCCCCC(=O)/C=C/CCCOC[C@H](O)CO` was tested, and the inhibition [2] was “Active”.
`CCCCCCCCCCCCC(=O)/C=C/CCCOC[C@@H]1COC(C)(C)O1` was tested, and the inhibition [1] was “Active”.
With `CCCCCCCCCCC/C=C/C(=O)CCCCOC[C@H](O)CO` the inhibition [1] was “Active”.
`C#CCOC[C@@H](O)COCCC/C=C/C(=O)CCCCCCCCCCCC` was tested, and the inhibition [1] was “Active” and the Activity [3] was “Active”.
`CCCCCCCCCCC/C=C/C(=O)CCCCOC[C@@H](O)CO` was tested, and the inhibition [1] was “inactive”.
`CCCCCCCCCCCCC(=O)/C=C/CCCOC[C@@H](O)CO` was tested, and the inhibition [1] was 50%, the Activity (LNCaP) was “Active” and the Activity (PC-3) was “inactive”.
With `CCCCCCCCCCCCC(=O)/C=C/CCCOC[C@@H](O)CCl` the inhibition [1] was “Active”.
